# From ChEMBL document CHEMBL1177711, “Novel quinolizidinyl derivatives as antiarrhythmic agents: 2. Further investigation” (J Med Chem, 2010)
# Key:
# Aorta [1] = test: Vasorelaxant activity in potassium depolarized guinea pig aortic strip assessed as inhibition of calcium-induced contraction at 50 uM; assay type: functional; settings: Cavia porcellus
# [2] = Negative chronotropic activity against potassium-induced contraction in guinea pig left atrium assessed as decrease atrial rate; assay type: functional, tissue-based; settings: Cavia porcellus, Cardiac atrium
# [3] = Negative inotropic activity against potassium-induced contraction in guinea pig left atrium assessed as decrease in developed tension; assay type: functional, tissue-based; settings: Cavia porcellus, Cardiac atrium
# [4] = Negative chronotropic activity against potassium-induced contraction in guinea pig left atrium assessed as decrease atrial rate at 10 uM relative to control; assay type: functional, Cavia porcellus, Cardiac atrium; set-up: scale not given: the % may be the effect or the level left
# [5] = Negative inotropic activity against potassium-induced contraction in guinea pig left atrium assessed as decrease in developed tension at 5 uM relative to control; assay type: functional, Cavia porcellus, Cardiac atrium; set-up: scale not given: the % may be the effect or the level left
# [6] = Antiarrhythmic activity in sinusoidal alternating current-induced guinea pig left atrium assessed as increase in current strength at which extra beats occur at 1 uM measured every 30 mins; assay type: functional, Cavia porcellus, Cardiac atrium
# Method in brief: (§1)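 Isolated guinea pig left atria, electrically driven at 1 Hz, were exposed to sinusoidal alternating current to induce arrhythmia. The read-out was the rise in the ac-arrhythmia threshold over concentrations up to 100 μM.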
# Aorta [7] = test: Vasorelaxant activity in potassium depolarized guinea pig aortic strip assessed as inhibition of calcium-induced contraction at 100 uM; assay type: functional; settings: Cavia porcellus
# [8] = Negative chronotropic activity against potassium-induced contraction in guinea pig left atrium assessed as decrease atrial rate at 100 uM relative to control; assay type: functional, Cavia porcellus, Cardiac atrium; set-up: scale not given: the % may be the effect or the level left
# [9] = Negative inotropic activity against potassium-induced contraction in guinea pig left atrium assessed as decrease in developed tension at 10 uM relative to control; assay type: functional, Cavia porcellus, Cardiac atrium; set-up: scale not given: the % may be the effect or the level left
# [10] = Antiarrhythmic activity in sinusoidal alternating current-induced guinea pig left atrium assessed as increase in current strength at which extra beats occur at 5 uM measured every 30 mins; assay type: functional, Cavia porcellus, Cardiac atrium; method in brief: as §1
# [11] = Negative inotropic activity against potassium-induced contraction in guinea pig left atrium assessed as decrease in developed tension at 0.5 uM relative to control; assay type: functional, Cavia porcellus, Cardiac atrium; set-up: scale not given: the % may be the effect or the level left
# [12] = Antiarrhythmic activity in sinusoidal alternating current-induced guinea pig left atrium assessed as increase in current strength at which extra beats occur measured every 30 mins; assay type: functional, tissue-based; settings: Cavia porcellus, Cardiac atrium, 0.5 h; method in brief: as §1
# [13] = Antiarrhythmic activity in sinusoidal alternating current-induced guinea pig left atrium assessed as increase in current strength at which extra beats occur at 10 uM measured every 30 mins; assay type: functional, Cavia porcellus, Cardiac atrium; method in brief: as §1
# [14] = […] chronotropic activity against potassium-induced contraction in guinea pig left atrium assessed as decrease atrial rate at 100 uM relative to control; assay type: functional, Cavia porcellus, Cardiac atrium; set-up: scale not given: the % may be the effect or the level left
# [15] = Negative inotropic activity against potassium-induced contraction in guinea pig left atrium assessed as decrease in developed tension at 1 uM relative to control; assay type: functional, Cavia porcellus, Cardiac atrium; set-up: scale not given: the % may be the effect or the level left
# [16] = Negative chronotropic activity against potassium-induced contraction in guinea pig left atrium assessed as decrease atrial rate at 50 uM relative to control; assay type: functional, Cavia porcellus, Cardiac atrium; set-up: scale not given: the % may be the effect or the level left
# [17] = Negative inotropic activity against potassium-induced contraction in guinea pig left atrium assessed as decrease in developed tension at 50 uM relative to control; assay type: functional, Cavia porcellus, Cardiac atrium; set-up: scale not given: the % may be the effect or the level left
# [18] = Antiarrhythmic activity in sinusoidal alternating current-induced guinea pig left atrium assessed as increase in current strength at which extra beats occur at 100 uM measured every 30 mins; assay type: functional, Cavia porcellus, Cardiac atrium; method in brief: as §1
# [19] = Cardioprotective effect in Langendorff perfused guinea pig spontaneously beating […] assessed as duration of ventricular action potential at 10 uM (RVb = 140 to 161 +/- 2 to 8 ms); assay type: functional, Cavia porcellus, Cardiac ventricle
# Method in brief: (§2)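 Whole guinea pig hearts were Langendorff-perfused and their ECG recorded at graded concentrations. Intervals read were PR (atrioventricular conduction time), QT (ventricular action potential duration) and QRS (intraventricular conduction time).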
# [20] = Cardioprotective effect in Langendorff perfused guinea pig spontaneously beating […] assessed as duration of ventricular action potential at 1 uM (RVb = 140 to 161 +/- 2 to 8 ms); assay type: functional, Cavia porcellus, Cardiac ventricle; method in brief: as §2
# [21] = Cardioprotective effect in Langendorff perfused guinea pig spontaneously beating […] assessed as atrioventicular conduction time at 1 uM (RVb = 50 to 55 +/- 1 to 4 ms); assay type: functional; settings: Cavia porcellus; method in brief: as §2
# [22] = Ratio of compound to auinidine for antiarrhythmic activity in sinusoidal alternating current-induced guinea pig left atrium; assay type: functional, Cavia porcellus, Cardiac atrium
# Method in brief: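 The antiarrhythmic EC50 was taken from the ac-arrhythmia threshold rise in 1 Hz-driven guinea pig left atria, using probit analysis.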
# [23] = Cardioprotective effect in Langendorff perfused guinea pig spontaneously beating […] assessed as duration of ventricular action potential at 0.1 uM (RVb = 140 to 161 +/- 2 to 8 ms); assay type: functional, Cavia porcellus, Cardiac ventricle; method in brief: as §2
# [24] = Cardioprotective effect in Langendorff perfused guinea pig spontaneously beating […] assessed as duration of ventricular action potential at 0.01 uM (RVb = 140 to 161 +/- 2 to 8 ms); assay type: functional, Cavia porcellus, Cardiac ventricle; method in brief: as §2
# [25] = Cardioprotective effect in Langendorff perfused guinea pig spontaneously beating […] assessed as duration of ventricular action potential at 0.001 uM (RVb = 140 to 161 +/- 2 to 8 ms); assay type: functional, Cavia porcellus, Cardiac ventricle; method in brief: as §2
# [26] = Cardioprotective effect in Langendorff perfused guinea pig spontaneously beating […] assessed as intraventicular conduction time at 10 uM (RVb = 19 to 24 +/- 1 to 2 ms); assay type: functional; settings: Cavia porcellus; method in brief: as §2
# [27] = Cardioprotective effect in Langendorff perfused guinea pig spontaneously beating […] assessed as intraventicular conduction time at 1 uM (RVb = 19 to 24 +/- 1 to 2 ms); assay type: functional; settings: Cavia porcellus; method in brief: as §2
# [28] = Cardioprotective effect in Langendorff perfused guinea pig spontaneously beating […] assessed as intraventicular conduction time at 0.1 uM (RVb = 19 to 24 +/- 1 to 2 ms); assay type: functional; settings: Cavia porcellus; method in brief: as §2
# [29] = Cardioprotective effect in Langendorff perfused guinea pig spontaneously beating […] assessed as intraventicular conduction time at 0.01 uM (RVb = 19 to 24 +/- 1 to 2 ms); assay type: functional; settings: Cavia porcellus; method in brief: as §2
# [30] = Cardioprotective effect in Langendorff perfused guinea pig spontaneously beating […] assessed as intraventicular conduction time at 0.001 uM (RVb = 19 to 24 +/- 1 to 2 ms); assay type: functional; settings: Cavia porcellus; method in brief: as §2
# [31] = Cardioprotective effect in Langendorff perfused guinea pig spontaneously beating […] assessed as atrioventicular conduction time at 10 uM (RVb = 50 to 55 +/- 1 to 4 ms); assay type: functional; settings: Cavia porcellus; method in brief: as §2
# [32] = Cardioprotective effect in Langendorff perfused guinea pig spontaneously beating […] assessed as atrioventicular conduction time at 0.1 uM (RVb = 50 to 55 +/- 1 to 4 ms); assay type: functional; settings: Cavia porcellus; method in brief: as §2
# [33] = Cardioprotective effect in Langendorff perfused guinea pig spontaneously beating […] assessed as atrioventicular conduction time at 0.01 uM (RVb = 50 to 55 +/- 1 to 4 ms); assay type: functional; settings: Cavia porcellus; method in brief: as §2
# [34] = Cardioprotective effect in Langendorff perfused guinea pig spontaneously beating […] assessed as atrioventicular conduction time at 0.001 uM (RVb = 50 to 55 +/- 1 to 4 ms); assay type: functional; settings: Cavia porcellus; method in brief: as §2
# Heart [35] = test: Cardioprotective effect in Langendorff perfused guinea pig spontaneously beating […] assessed as heart rat at 0.001 uM (RVb = 175 to 190 +/- 5 to 11 bpm); assay type: functional, Cavia porcellus
# Heart [36] = test: Cardioprotective effect in Langendorff perfused guinea pig spontaneously beating […] assessed as heart rat at 0.01 uM (RVb = 175 to 190 +/- 5 to 11 bpm); assay type: functional, Cavia porcellus
# Heart [37] = test: Cardioprotective effect in Langendorff perfused guinea pig spontaneously beating […] assessed as heart rat at 0.1 uM (RVb = 175 to 190 +/- 5 to 11 bpm); assay type: functional, Cavia porcellus
# Heart [38] = test: Cardioprotective effect in Langendorff perfused guinea pig spontaneously beating […] assessed as heart rat at 1 uM (RVb = 175 to 190 +/- 5 to 11 bpm); assay type: functional, Cavia porcellus
# Heart [39] = test: Cardioprotective effect in Langendorff perfused guinea pig spontaneously beating […] assessed as heart rat at 10 uM (RVb = 175 to 190 +/- 5 to 11 bpm); assay type: functional, Cavia porcellus
# [40] = Antiarrhythmic activity in sinusoidal alternating current-induced guinea pig left atrium assessed as increase in current strength at which extra beats occur at 0.5 uM measured every 30 mins; assay type: functional, Cavia porcellus, Cardiac atrium; method in brief: as §1
structure (smiles),measurement,setting,value
COc1ccc2c(c1)nc(Cc1ccccc1)c(=O)n2C[C@H]1CCCN2CCCC[C@@H]12,inhibition at 50 µM,Aorta [1],18%
same,EC50,[2],2.75 µM
same,EC50,[3],0.11 µM
same,Activity,[4],62%
same,Activity,[5],86%
same,Activity,[6],14%
O=C(Cn1nc2ccc(Cl)cc2n1)NC[C@@H]1CCCN2CCCC[C@H]12,inhibition at 100 µM,Aorta [7],26%
same,EC50,[3],0.074 µM
same,Activity,[8],27%
same,Activity,[9],92%
same,Activity,[10],28%
COc1cc(C(=O)NC[C@@H]2CCCN3CCCC[C@H]23)cc(OC)c1OC,inhibition at 100 µM,Aorta [7],7%
same,EC50,[3],0.017 µM
same,Activity,[11],79%
same,EC50,[12],2.62 µM
same,Activity,[13],56%
same,Activity,[14],11%
Cc1cccc(C)c1NC[C@@H]1CCCN2CCCC[C@H]12,inhibition at 50 µM,Aorta [1],27%
same,EC50,[3],0.023 µM
same,Activity,[4],40%
same,Activity,[15],75%
same,Activity,[13],28%
Cc1cccc(C)c1NCC[C@@H]1CCCN2CCCC[C@H]12,inhibition at 50 µM,Aorta [1],28%
same,EC50,[2],6.89 µM
same,EC50,[3],0.34 µM
same,Activity,[16],72%
same,Activity,[17],89%
same,EC50,[12],0.46 µM
same,Activity,[18],208%
same,Activity,[19],175 ms
same,Activity,[20],170 ms
same,AV conduction time,[21],58 ms
same,Ratio,[22],3
same,Activity,[23],160 ms
same,Activity,[24],157 ms
same,Activity,[25],154 ms
same,intraventricular conduction time,[26],21 ms
same,intraventricular conduction time,[27],20 ms
same,intraventricular conduction time,[28],20 ms
same,intraventricular conduction time,[29],19 ms
same,intraventricular conduction time,[30],19 ms
same,AV conduction time,[31],59 ms
same,AV conduction time,[32],57 ms
same,AV conduction time,[33],56 ms
same,AV conduction time,[34],53 ms
same,Activity,Heart [35],182 bpm
same,Activity,Heart [36],171 bpm
same,Activity,Heart [37],163 bpm
same,Activity,Heart [38],142 bpm
same,Activity,Heart [39],136 bpm
O=C(Cn1nc2ccccc2n1)NC[C@@H]1CCCN2CCCC[C@H]12,inhibition at 100 µM,Aorta [7],4%
same,EC50,[3],0.035 µM
same,Activity,[8],34%
same,Activity,[17],98%
same,Activity,[40],26%
